From the EternaBench riboswitch data come the findings set out here.

This data set deals with MS2 coat protein. Kind of data set: apparent Kd, MS2 coat protein; higher = weaker binding; RNA-MaP array; FMN 200 µM where present. Put shortly:
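Green signal from SNAP-549-labelled MS2 coat protein was normalised to red-channel RNA signal and to the median Fmax of control clusters. The protein was titrated from 0.7 or 1.5 nM, doubling to 3 µM, without and then with constant ligand, over designs transcribed by stalled E. coli RNA polymerase on Illumina sequencing-chip clusters, in 100 mM Tris-HCl pH 7.5, 80 mM KCl, 4 mM MgCl2, BSA, DTT, yeast tRNA and Tween-20. The apparent Kd is the median of filtered per-cluster binding-curve fits.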

Where [1] appears, read: designed as: OFF switch for flavin mononucleotide, no ligand.
Where [2] appears, read: ligand present: flavin mononucleotide, designed as: OFF switch for flavin mononucleotide.
[3] abbreviates: designed as: ON switch for flavin mononucleotide, no ligand.
Where [4] appears, read: ligand present: flavin mononucleotide, designed as: ON switch for flavin mononucleotide.

For orientation: apparent Kd means a dissociation constant that holds for the conditions of the assay. For the sequence “UGCUAGUGAGGAUAUGCUGGAAUAAAGAUUUGACGUGGCGAACAUGAGGAUCACCCAUGUAGAAGGCACAAUAC”, the “apparent Kd” value under setting [1] amounted to 12.8 nM and the “apparent Kd” value under setting [2] was found to be 15.7 nM.

For the sequence “AAGAUGUGAGGAUAUCACGAGAGCGUCAAACGGACACUCUCUGAGAAGGCACAUGAGGAUCACCCAUGUCCAAA”, the “apparent Kd” value reads like this: under setting [1], 57.2 nM; under setting [2], 295 nM.

As to “GGAAAGUCAGGAUAUGGAUAAUAAAUACAAAUAGAAACAAACCAGAAGGGACAUGAGGAUCACCCAUGUAAACA”, the “apparent Kd” value runs as follows: under setting [1], 24.1 nM; under setting [2], 23.1 nM.

Take “GUCAGCUCGUGAGGAUAUACAUCACUGCUUCGGCAGUGUAUUAAGUUCACAUGAGGAUCACCCAUGUAGAAGGCACGAGCUGAU”: the “apparent Kd” value was determined as 15.2 nM under setting [1] and 20.3 nM under setting [2].

In the case of “GACAUGGUCCAGAAGGGCUAUUUAUUUAAUUAUUAUUUAGAACAGCAUAGCAGGAUAUGGUUAACAUGAGGAUCACCCAUGUUC”, the “apparent Kd” value came to 26.2 nM under setting [3] and 20.8 nM under setting [4].

Regarding “UUUUUAUUUGCAGGAUAUUGUAUUUUAUUACAUCAAGAAGGGCAUUACAUGAGGAUCACCCAUGUCAUCCUAUGGUUAACUAGU”, the “apparent Kd” value runs as follows: under setting [1], 9.62 nM; under setting [2], 9.77 nM.

For the sequence “UGUUAAUAUCGAGGAUAUGUCUAGACACAUGAGGAUCACCCAUGUAUGUGUAUAGAAGGCGAUAUUAACAGCAUGUUACAUGCA”, the “apparent Kd” value under setting [3] was determined as 36.9 nM and the “apparent Kd” value under setting [4] came to 16.9 nM.

For the sequence “CAGUACUGAGGAUAUACAUGAGGAUCACCCAUGUGUUCCAGCUGGGAAACUAGCAAAAGUAGAAGGCAGUACUG”, the “apparent Kd” value by setting is: under setting [1], 25.5 nM; under setting [2], 395 nM.

On to “ACAUUAGAAGAGAAGGUUCAUACUAUUAUCAACAUACAUGAGGAUCACCCAUGUUGGUGAUUAAGAAAGGAUAUUUAUAACACU”, for which the “apparent Kd” value is, setting by setting: under setting [1], 23.1 nM; under setting [2], 20.6 nM.

Regarding “CCCACGUGUGCAGGAUAUCCCACGAGCGCAACAUGAGGAUCACCCAUGUACCUGAGUCUCGGAACGGAGAAGGGUACAUGUUAU”, the “apparent Kd” value under setting [3] worked out at 432 nM and the “apparent Kd” value under setting [4] is 101 nM.

As for “UGUGCGUUGAUCUUCGAUCGGAGUACAUGAGGAUCACCCAUGUAGGAUAUUCAAAGACGCAGAUAGAAGAAGGACAUAGGUUUC”, the “apparent Kd” value runs as follows: under setting [1], 10.1 nM; under setting [2], 11.1 nM.

Turning to “UGGUACAUGGGAGGAUAUGGGAAGUUAACAUGAGGAUCACCCAUGUUAUGCCGAAAGGCAAAGAACUAGAAGGCCCAUGUACCU”, the “apparent Kd” value runs as follows: under setting [3], 16.7 nM; under setting [4], 16.1 nM.

Regarding “UGUGUGUGGCAGGAUAUGCCGGUCGUAGGACGGGUAGAAGGGUCUACAUGAGGAUCACCCAUGUGGCCGGUUGG”, the “apparent Kd” value runs as follows: under setting [1], 19.2 nM; under setting [2], 18.5 nM.

Take “GUUAUGUGAGGAUAUAUGUAGGAAACUACAUUAAGGGUAUCACAUGAGGAUCACCCAUGUAGAAGGCGCGUAGC”: the “apparent Kd” value reads like this: under setting [1], 298 nM; under setting [2], 349 nM.

As for “CCACAUGAGGAUCACCCAUGUGACUUCUGUGGCCCGGUGUUGCAGGAUAUCGCAAGGUUAGUUGACGAGAAGGGCGACGGUGGU”, the “apparent Kd” value is, setting by setting: under setting [1], 31.1 nM; under setting [2], 102 nM.

Turning to “UUAAAUCAUGUAGGAUAUGCAUGGCGAAGCUACGCAGAAGGACAUGAGGAUCACCCAUGUUAUAGCGUCCGAUUAAGGAUGCAA”, the “apparent Kd” value runs as follows: under setting [1], 91.9 nM; under setting [2], 216 nM.

For the sequence “AUAUGCCAUGUAAGGAUAUACUGGAGCAUAAGCUCGUAGAAGGUACAUGAGGAUCACCCAUGUGGACCCGACAC”, the “apparent Kd” value by setting is: under setting [1], 29.9 nM; under setting [2], 34.9 nM.

With “AGUAACAGAGGAUAUACUAUUUUAUGUGUUUGUUGUUUUGAACAUGAGGAUCACCCAUGUAGAAGGCUGAAUAA”, the “apparent Kd” value was determined as 23.9 nM under setting [1] and 24.9 nM under setting [2].

In the case of “AAUAAGCUAGGAUAUACAUGAGGAUCACCCAUGUGAGGGCACGGCCGGCGCGGGCCCGGUAGAAGGAGUCAUAA”, the “apparent Kd” value was found to be 28.6 nM under setting [1] and 23.6 nM under setting [2].

Take “GGAUCGUAUGUCAGGAUAUACCACUGGAUACAGUGGUAGAAGGGACAUGAGGAUCACCCAUGUCUUAUCGAUCC”: the “apparent Kd” value reads like this: under setting [1], 13.2 nM; under setting [2], 18.3 nM.
